Source: PubChem BioAssay
In the library only some 2.2% were active in any assay of this set; here they are far more common.
NS3 helicase inh: HCV NS3 helicase inhibition; inhibition, % at 10.9 µM; 290,000 tested, 0.56% active; NS3 helicase DNA unwinding, Cy5 molecular beacon fluorescence;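 active means inhibition above the mean of all tested compounds plus 3 SD, set per campaign, cut at about 35% in these data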;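 further: 0% = DMSO wells and 100% = thioflavine S control wells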
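Test system: hepatitis C virus NS3 helicase domain fragment enzyme. Also added: annealed dual-labelled DNA beacon duplex, ATP-started. Timing: 60 min unwinding reaction at 25 °C after ATP addition. Technique: Cy5 fluorescence. Measure: % inhibition of unwinding.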
GPR7 antagonist: blocks human GPR7 receptor signaling | 290,000 tested, 1.1% active | P48145 | inhibition, % at 4.4 µM | GPR7-expressing cells, fluorescence antagonist assay; in the data active means inhibition above about 16%, passing the limit was not always enough;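 further: cells stimulated with the agonist NPW; 0% = agonist with vehicle and 100% = vehicle without agonist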
DAGLB inhibitor: diacylglycerol lipase beta (human) inhibition. Q8NCG7. HEK293T DAGLB membrane lysate, EnzChek fluorogenic substrate. inhibition, % at 5.17 µM. 340,000 tested, 0.059% active. AID 504411; in the data active means inhibition above about 34%;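 further: 0% = enzyme with vehicle and 100% = wells lacking enzyme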
Target sequence (Q8NCG7 whole entry, looked up): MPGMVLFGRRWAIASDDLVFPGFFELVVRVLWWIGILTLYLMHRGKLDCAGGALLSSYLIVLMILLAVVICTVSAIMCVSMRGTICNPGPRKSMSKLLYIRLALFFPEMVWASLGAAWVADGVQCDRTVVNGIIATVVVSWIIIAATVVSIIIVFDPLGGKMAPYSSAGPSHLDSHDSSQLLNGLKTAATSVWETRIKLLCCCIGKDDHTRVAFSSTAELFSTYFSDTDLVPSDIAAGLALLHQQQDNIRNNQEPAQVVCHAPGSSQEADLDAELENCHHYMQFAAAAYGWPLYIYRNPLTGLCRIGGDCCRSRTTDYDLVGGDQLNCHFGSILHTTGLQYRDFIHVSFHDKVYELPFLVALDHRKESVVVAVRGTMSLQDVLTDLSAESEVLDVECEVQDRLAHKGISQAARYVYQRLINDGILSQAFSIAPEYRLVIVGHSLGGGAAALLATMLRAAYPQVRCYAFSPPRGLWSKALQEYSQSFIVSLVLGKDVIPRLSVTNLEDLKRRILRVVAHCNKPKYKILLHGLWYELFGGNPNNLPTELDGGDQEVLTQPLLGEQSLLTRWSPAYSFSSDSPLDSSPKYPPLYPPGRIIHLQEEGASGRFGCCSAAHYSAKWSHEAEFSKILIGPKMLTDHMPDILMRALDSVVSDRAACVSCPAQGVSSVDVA
GRK2 aptamer HTS: human GRK2 inhibition via aptamer displacement | bead flow cytometry, FAM-aptamer displacement from GRK2 | inhibition of aptamer binding, % at 10 µM | 330,000 tested, 0.59% active;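 active means inhibition of aptamer binding above 40%, roughly 3 SD of noise, on plates passing a quality check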;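 further: median bead fluorescence of bound FAM aptamer so fluorescent compounds give negative values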
core dimer inh: blocks dimerization of HCV core protein | 300,000 tested, 0.33% active | inhibition, % at 5 µM | TR-FRET GST/Flag-core106 dimerization, 1536-well;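 active means inhibition above the mean of all tested compounds plus 3 SD, set per screening campaign, cut at about 45% in these data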
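Material: GST/Flag-tagged HCV core106 proteins. Incubation: 4 h, 22.5 °C incubation. Read-out basis: inhibition (%) from 671 over 617 nm ratio. Measured by: TR-FRET, excitation 340 nm, emission 617 and 671 nm.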
DNA FID counter-1: fluorescent intercalator displacement, NS3 helicase counter-screen; inhibition, % at 7.9 µM; DNA fluorescent intercalator displacement, fluorescence; 290,000 tested, 0.17% active;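 further: 0% = vehicle and 100% = reference compound; higher means more ethidium bromide displaced from hairpin DNA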
NS3 helicase cf: confirmation of Hepatitis C virus NS3 helicase inhibitors; shares compounds with NS3 helicase inh; NS3 helicase DNA unwinding, Cy5 molecular beacon fluorescence; inhibition, % at 10.9 µM; 1,600 tested, 31% active; AID 1943;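 active means inhibition above the mean of all tested compounds plus 3 SD, cutoff set per campaign, cut at about 36% in these data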
DNA FID counter-2: counter-screen for HCV NS3 helicase inhibitors: DNA intercalator displacement; shares compounds with NS3 helicase inh; DNA fluorescent intercalator displacement, fluorescence; inhibition, % at 7.9 µM; 1,600 tested, 4% active; AID 1945;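 further: 0% = vehicle and 100% = reference compound; higher means more displacement of ethidium bromide from the DNA hairpin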
FID counter DR: displaces fluorescent intercalator from DNA, HCV helicase counter-screen. AID 2172. IC50, µM. fluorescent intercalator displacement from DNA, fluorescence. 120 tested, under 10 active. shares compounds with NS3 helicase inh; call rule not given here
Numbers without * were called inactive; nt = no result given; ! = not active in a repeat. Unless noted, no stated cut-off is given here; in the data, active means inhibition above about 37%; inactive means the rest.

SMILES | NS3 helicase inh | GPR7 antagonist | DAGLB inhibitor | GRK2 aptamer HTS | core dimer inh | DNA FID counter-1 | NS3 helicase cf | DNA FID counter-2 | others
NS(=O)(=O)c1ccc(N=Nc2ccc(=O)[nH]c2O)cc1 | 31.6 | 6.7 | 2.4 | 0.0 | -16.3 | 1.0 | -17.3 | 13.1
CCOC(=O)N1CCN(C(=O)c2oc3ccc(S(=O)(=O)N(CC)CC)cc3c2C)CC1 | -13.8 | -11.1 | -4.7 | 6.0 | 2.1 | -46.0 | nt | nt
CC(=O)N1C=Cc2c(c(C)c3c([nH]c4ccccc43)c2C)C1 | 39.3* | -9.3 | nt | nt | nt | 32.2 | 22.6 | 34.6
O=C(O)c1cc(/C=C/C(=O)c2cc(F)ccc2O)c2c(c1)COCO2 | 49.1* | -4.5 | 2.1 | 14.0 | 5.0 | -13.5 | 52.1* | -16.0
Cc1ccc(CNC(=O)CS(=O)(=O)Cc2nc(-c3ccc(C)cc3)oc2C)cc1 | 40.7* | 9.7 | -0.4 | 0.0 | -5.7 | -22.9 | -6.4 | -17.0
Nc1cccn2c(-c3ccc(Cl)c(Cl)c3)cnc12 | 16.1 | 0.9 | 1.7 | 0.0 | 16.5 | -3.7 | nt | nt
CCCOc1ccc(-c2nc(SCc3ccccc3)[nH]c(=O)c2C#N)cc1OC | 36.5* | -9.6 | -7.1 | 0.0 | 21.6 | -20.4 | 90.8* | -14.5 | FID counter DR=>79.4
CNc1ccc(Br)cc(C(=O)/C=C/c2ccc3c(c2)OCO3)c1=O | 54.0* | 13.1 | 8.8 | 0.0 | 55.5* | -3.8 | 44.7* | 4.2
CC(C)N1C(=O)CC(Nc2cccc3cccc(N)c23)C1=O (stereo unspecified) | 40.0* | -9.0 | 5.3 | nt | nt | -7.7 | -15.5 | 9.6
N#CC1=C(N)Oc2ccc3ccc(O)cc3c2C1c1ccsc1 (stereo unspecified) | 53.3* | 0.8 | -4.5 | nt | nt | -45.3 | -11.2 | -57.2
O=C(O)c1ccc(S(=O)(=O)N(CCc2ccccc2)Cc2ccc(Cl)cc2)cc1 | 44.9* | 5.8 | 3.7 | 3.0 | 6.8 | 5.6 | 32.4 | 10.8
Cc1ccc(OCC(=O)c2cc(C)c(C)cc2C)c([N+](=O)[O-])n1 | 6.9 | -5.4 | -3.9 | 1.0 | 34.4 | -6.3 | nt | nt
CC1(C)CC(=O)C2=C(C1)OC1=C(C(=O)CC(C)(C)C1)C2c1cc([N+](=O)[O-])cc([N+](=O)[O-])c1O | 43.1* | -2.8 | 16.9 | 2.0 | 11.3 | -17.3 | 77.9* | -17.9
N/C(CC(=O)Nc1cc(C(F)(F)F)ccc1Cl)=N\O | 18.9 | -12.4 | -0.5 | 1.0 | -12.4 | -6.2 | -3.8 | 8.2
CC(C)CC1Nc2ccc(C(=O)NCCCN3CCCCC3C)cc2NC1=O (stereo unspecified) | -7.8 | -5.7 | 1.1 | 0.0 | -1.4 | 7.1 | nt | nt
COc1ccc([N+](=O)[O-])c(S(=O)(=O)c2ccccc2)n1 | -11.1 | 19.6* | nt | 0.0 | 0.1 | 4.9 | nt | nt
CCOC(=O)C1OC1(c1ccccc1)c1ccccc1 (stereo unspecified) | nt | nt | 2.3 | nt | nt | nt | nt | nt
O=C(Cn1nc(-c2ccco2)ccc1=O)Nc1ccc(Br)cc1 | 40.0* | -0.6 | 1.2 | 0.0 | 9.2 | -8.2 | -16.4 | -3.8
CCOC(Cn1cc([N+](=O)[O-])c(=O)[nH]c1=O)OCC | nt | nt | -2.2 | nt | nt | nt | nt | nt
CCOC(=O)C1(Cc2ccccc2C(F)(F)F)CCN(CC(O)CO)CC1 (stereo unspecified) | 3.8 | -11.6 | -2.9 | 1.0 | 2.7 | 7.5 | nt | nt
COc1ccc(CC(=O)OCC(=O)NCc2ccco2)cc1OC | nt | nt | -0.7 | 2.0 | 0.9 | nt | nt | nt
NC(=O)c1nc2c([nH]c1=O)CCCC2 | nt | nt | -1.6 | nt | nt | nt | nt | nt
Cc1ccsc1CN(C)C(=O)CN1C(=O)NC2(CCCCC2C)C1=O (stereo unspecified) | nt | nt | 0.4 | 1.0 | nt | nt | nt | nt
CNc1ccc(Br)cc(C(=O)/C=C/c2cc(OC)ccc2OC)c1=O | 40.5* | 10.2 | 8.5 | 1.0 | 24.3 | -22.3 | 61.0* | -9.4 | FID counter DR=>79.4
O=C(C[C@H]1C(=O)N(Cc2ccccc2)C[C@@H]1c1ccc(Br)cc1)Nc1ccc(Br)cc1 | nt | nt | -2.1 | nt | nt | nt | nt | nt
SMILES | NS3 helicase inh | GPR7 antagonist | DAGLB inhibitor | GRK2 aptamer HTS | core dimer inh | DNA FID counter-1 | NS3 helicase cf | DNA FID counter-2 | others
Cn1c(=O)c2c(nc(N3CCN(c4ccc([N+](=O)[O-])cc4)CC3)n2C)n(C)c1=O | -7.6 | -11.4 | nt | 1.0 | 2.0 | -6.2 | nt | nt
Cn1cnnc1SCC(=O)Nc1cc(S(=O)(=O)N2CCCCC2)ccc1Cl | -6.6 | 6.5 | 1.4 | 0.0 | -4.4 | -14.9 | nt | nt
CN(C(=O)c1ccc(S(=O)(=O)N2CCCC2)cc1)C1CCS(=O)(=O)C1 (stereo unspecified) | nt | nt | 1.5 | 6.0 | -4.6 | nt | nt | nt
C=CC(C)(C)c1cc2cc3ccoc3cc2oc1=O | 0.2 | -6.1 | -7.7 | 5.0 | 6.9 | -3.9 | nt | nt
O=C(Nc1ccc(Oc2ccc(Cl)cc2)c(Cl)c1)c1cc(I)cc(I)c1O | 46.8* | -1.9 | 2.2 | 1.0 | 21.1 | 16.9 | 84.2* | 32.8
CC(NC(=O)COc1ccc(S(=O)(=O)N2CCOCC2)cc1)c1ccccc1 (stereo unspecified) | nt | nt | 0.0 | 1.0 | nt | nt | nt | nt
Cc1cccc2sc(N(CCCN(C)C)C(=O)c3ccc(C(=O)c4ccccc4)cc3)nc12 | -75.7 | 16.0 | 1.5 | 0.0 | -12.3 | 37.8* | nt | nt
O=C1CC(Nc2ccc(N3CCOCC3)cc2)C(=O)N1C1CCCCC1 (stereo unspecified) | 38.2* | -9.0 | 1.8 | 0.0 | -13.0 | -26.2 | -15.5 | -3.7
C=CCn1c(SCCCC)nc(O)cc1=O | 39.9*! | -13.6 | -0.6 | 2.0 | -3.0 | -2.5 | -3.6 | -10.1
COC/C=C/C1=CC2=CC(=O)C(C)(OC(=O)C3CCCC3)C(=O)C2=CO1 (stereo unspecified) | nt | nt | 15.3 | 4.0 | 7.1 | nt | nt | nt
CC(C)N1C(=O)CC(Nc2ccc(N3CCOCC3)cc2)C1=O (stereo unspecified) | 38.8* | 3.8 | 1.7 | 0.0 | -1.1 | -17.1 | -2.2 | -4.7
Cc1ccc(S(=O)(=O)N(Cc2ccc(Cl)cc2)c2ccccc2C(=O)O)cc1 | 36.4* | -11.5 | 1.9 | 0.0 | 2.8 | -31.6 | 41.2* | -23.6
Cc1ccc(NC(=O)c2cc(NC(=O)c3ccccc3C(=O)O)ccc2N2CCCCC2)cc1 | 45.5* | -19.8 | 4.3 | 1.0 | 24.3 | -16.9 | 75.1* | -5.9
NC(=S)N/N=C/c1ccc(C23CC4CC(CC(C4)C2)C3)cc1 | 55.5* | -40.6 | nt | 2.0 | 15.2 | -25.9 | 36.8* | -6.0 | FID counter DR=>79.4
O=C(NCc1cccs1)c1cc(S(=O)(=O)N2CCOCC2)ccc1N1CCCC1 | nt | nt | 1.5 | 0.0 | nt | nt | nt | nt
O=[N+]([O-])c1ccc2nc(-c3ccncc3)[nH]c2c1 | 9.4 | -18.5 | -1.0 | 3.0 | -2.3 | -0.7 | nt | nt
NC(N)=NCCC[C@H](NC(=O)OCc1ccccc1)C(=O)O | 6.8 | -5.5 | 2.9 | nt | -7.5 | -4.6 | nt | nt
